# Screening results deposited in PubChem BioAssay by several laboratories.
# Shown are actives, neighbours in structure and some others; about 2.3% of the full set was active somewhere.
# XiGFP reactiv = activators of X-chromosome reactivation in mouse fibroblasts; XiGFP mouse fibroblasts, % GFP-positive cells imaging, 3 d; cells co-treated with 5-aza-dC sensitizer; scaled so ellipticine positive control = 100%; activation, % at 7.58 µM; hit rate 0.055% among 360,000; AID 743238;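 active = mean normalized replicate activation at least 10% and every replicate at or above 10%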;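 also: 0% = median of on-plate neutral control wells and 100% = ellipticine 6 µM median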
#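 System: XiGFP fibroblasts, SV40-immortalized. Medium: DMEM plus 5-aza-dC sensitizer. Doses: single point. Timing: 3 d treatment, 15 min room-temperature fixation. Control set: ellipticine 6 µM.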
# FN deposition inh = fibronectin deposition inhibition; AH1F fibroblasts, Alexa488-fibronectin deposition fluorescence, overnight; hit rate 0.086% among 350,000; inhibition, % at 12.6 µM; AID 743247;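 active = mean inhibition across replicates of 30% or more, regardless of how many single replicates reach that level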;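 also: positive control wells lacked labelled fibronectin entirely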
#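 Material: AH1F fibroblasts assembling fluorescent fibronectin matrix; amount: 10000 AH1F cells/well; medium: DMEM, 2% serum; reagent: Alexa488-fibronectin, 24 nM final in well; dosing: single compound dose, delivered by pin transfer; incubation: 1 h adhesion, overnight exposure; detection: fluorescence after three HBSS washes, excitation 485 nm, emission 525 nm; measure: fibronectin deposition inhibition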
# TROY signal inh = inhibitors of TROY-dependent NF-kB signaling; Q293 LMP1-TROYcd NF-kB luciferase reporter, 4 h; inhibition, % at 10 µM; hit rate 0.98% among 360,000; AID 1347056;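 active = compounds whose plate-normalised and pattern-corrected inhibition of the luciferase reporter signal at the single screening dose is 50% or more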
# TWEAK Fn14 block = TWEAK-Fn14 signaling inhibition; inhibition, % at 10 µM; hit rate 2% among 360,000; TWEAK-stimulated Fn14 reporter cells, luciferase luminescence, 8 h; in the data active = inhibition above about 50%
# EWS-Fli block = inhibitors of EWS/Fli oncoprotein transcriptional activity. A673 NR0B1-luciferase reporter, viability-normalised. inhibition, % at 12.6 µM. hit rate 0.67% among 350,000;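 active = mean inhibition of at least 50% after viability correction, with every replicate also passing that limit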;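 also: firefly luciferase signal divided by Alamar Blue viability fluorescence both relative to DMSO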
# LGR2 inh = Drosophila LGR2 receptor signaling inhibition; hit rate 0.35% among 380,000; inhibition, % at 9.99 µM; HEK293 LGR2, CRE-luciferase, bursicon-stimulated, 4 h;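 active = drop in luminescence signal, shown as inhibition above about 50% in the replicate tests, limit read from the data, passing the limit was not always enough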;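 also: agonist challenge used bursicon conditioned medium at about half maximal strength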
# * hit, by the source's call; ? = inconclusive; · = no result shown.
SMILES,XiGFP reactiv,FN deposition inh,TROY signal inh,TWEAK Fn14 block,EWS-Fli block,LGR2 inh
O=C(NCC1COc2ccccc2O1)c1ccco1 (stereo unspecified),·,·,-10.4,-5.7,·,·
O=C(O)c1ccc(CN2C(=O)c3cccc4c([N+](=O)[O-])ccc(c34)C2=O)cc1,·,·,71.0*,52.9*,·,-2.3
CCOC(=O)c1c(C)[nH]c(C(=O)CSc2ccccc2)c1C,·,·,37.9,67.2*,·,·
CC(C)(C)c1ccc(C(=O)N/C(N)=N/c2nc3ccccc3o2)cc1,·,·,9.5,23.8,·,·
Cc1[nH]nc(C(=O)NN=Cc2ccccc2Cl)c1N=NN(C)C,0.3,3.4,-14.1,-5.1,-67.8,0.7
CCCCOc1cccc(C(=O)Nc2ccc(NC(=O)c3cccs3)cc2)c1,0.0,-3.3,-9.8,-42.5,52.7*,2.2
COC(=O)CSc1nc(N2CCCCC2)c2c(c1C#N)CCCC2,·,6.2,-16.8,91.4*,·,·
CCN(Cc1cc(=O)n2ccsc2n1)c1cccc2ccccc12,0.1,-13.2,64.2*,96.6*,1.3,29.0
COc1ccc(CN(C)C(=O)c2cccc(NC(=O)CC3SC(N4CCCCC4)=NC3=O)c2)c(OC)c1 (stereo unspecified),0.3,13.8,48.9,73.6*,17.1,27.7
Cc1ccc(OCc2nnc(SCC(=O)Nc3sc(C)c(C)c3C#N)n2C)cc1,·,·,-15.6,51.7*,·,·
COc1cccc2c1C(=O)c1c(O)c3c(c(O)c1C2=O)C[C@@](O)(C(C)=O)C[C@@H]3O[C@H]1C[C@H](N)[C@H](O)[C@H](C)O1,0.5,-6.7,69.4*,95.7*,70.1*,99.7*
O=C(C[C@@H]1CC[C@@H]2[C@H](COC[C@@H](O)CN2C(=O)c2ccc(F)cc2)O1)NCCCN1CCOCC1,0.0,2.4,·,·,2.1,1.7
Cc1noc(C)c1NC(=O)N(C)C[C@@H]1Oc2ccc(NC(=O)Nc3ccc(F)cc3)cc2CC(=O)N([C@@H](C)CO)C[C@@H]1C,-0.1,·,·,·,-5.5,12.7
CCS(=O)(=O)NCC[C@@H]1CC[C@@H](NC(=O)C2CCCC2)[C@H](CO)O1,0.2,·,·,·,10.9,9.2
O=c1cc(-c2ccccc2)oc2ccc(Br)cc12,-0.2,-2.6,-38.6,-18.9,-6.1,6.3
CCOC(=O)c1sc(NC(=O)c2ccc3ncsc3c2)nc1C,0.1,1.9,-61.6,-28.8,87.1*,-28.0
Cc1cccc(S(=O)(=O)N2CCCCN3[C@H](CO)[C@@H](c4ccc(-c5cccnc5)cc4)[C@@H]3C2)c1,0.3,·,·,·,·,14.0
Cn1ncc2c(Nc3ccc(O)cc3)nc(Cl)nc21,-0.1,-2.0,-17.1,-18.8,13.8,1.5
N#CC1=C(N)SC(N)=C(C#N)C1c1cccc(Oc2ccccc2)c1,·,·,61.7*,45.9,2.4,-6.9
Cc1noc(C)c1S(=O)(=O)Nc1cccc2c1O[C@@H](CN(C)S(=O)(=O)c1cccs1)[C@@H](C)CN([C@H](C)CO)C2=O,-0.9,·,·,·,2.6,11.5
COc1cnn(-c2cccc(C)c2)c(=O)c1Cl,0.2,1.3,2.7,19.3,-24.2,·
CC(C)c1nnc(NC(=O)c2ccc3c(c2)OCO3)s1,0.1,1.8,47.6,73.2*,?,74.4*
COc1ccc(OC)c(NC(=O)c2nc(S(=O)(=O)Cc3ccccc3)ncc2Cl)c1,2.7,56.0*,83.1*,76.1*,·,15.8
Cc1ccc(-c2ccc3c(c2)O[C@H](CN(C)Cc2ccncc2)[C@H](C)CN([C@@H](C)CO)S3(=O)=O)cc1,0.3,-8.9,·,·,-4.1,-11.8
C[C@@H]1CN([C@@H](C)CO)C(=O)c2cc(C#CCN(C)C)cnc2O[C@H]1CN(C)Cc1ccccc1F,-0.6,-31.9,·,·,10.3,-2.9
SMILES,XiGFP reactiv,FN deposition inh,TROY signal inh,TWEAK Fn14 block,EWS-Fli block,LGR2 inh
C[C@@H]1CCCCO[C@@H](CN(C)C(=O)C2CCCCC2)[C@H](C)CN([C@H](C)CO)C(=O)c2cc(NC(=O)NC3CCCCC3)ccc2O1,0.0,-5.3,·,·,-3.5,2.1
Cc1ccc(-c2cc(C(=O)NCCCN3CCOCC3)no2)cc1,·,-2.7,21.7,74.5*,·,·
O=C(OC(c1ccccc1)c1nccc2ccccc12)c1cccc([N+](=O)[O-])c1 (stereo unspecified),-0.1,-9.4,20.6,-11.9,-13.7,-47.9
Cc1noc(C)c1S(=O)(=O)Nc1ccc2c(c1)CC(=O)N([C@H](C)CO)C[C@H](C)[C@H](CN(C)Cc1ccc3c(c1)OCO3)O2,0.1,·,·,·,-0.3,-2.7
COC(=O)C(CC#Cc1ccc2c(c1)[C@]1(C(=O)N2)[C@H](c2ccccc2OCCO)N2[C@H](c3ccccc3)[C@H](c3ccccc3)OC(=O)[C@H]2[C@@H]1C(=O)N1CCc2cc(OC)c(OC)cc2C1)C(=O)OC,·,·,·,·,55.7*,·
COc1ccc(-n2cccc2/C=C2/NC(=O)N(c3cccc(Cl)c3)C2=O)cc1,-0.1,-7.9,76.1*,56.3*,-10.6,·
COc1ccccc1N/C(N)=N/c1nc(CSc2ccc(C)cc2)cc(=O)[nH]1,·,8.9,14.0,43.5,·,·
COc1ccc(C(=O)NCCSc2ccccn2)cc1,·,·,11.0,65.2*,·,·
C[C@H](CO)N1C[C@H](C)[C@H](CN(C)C(=O)Nc2ccc3c(c2)OCO3)Oc2ccc(NC(=O)Nc3ccc(C(F)(F)F)cc3)cc2CC1=O,0.0,·,·,·,7.6,4.9
COc1ccc(C(=O)N2C[C@@H]3[C@H](c4ccccc42)[C@H](CO)N3C(=O)c2cccc(F)c2)cc1,0.0,-6.7,·,·,-7.6,-0.2
CCC(=O)N1CC2(C1)CN(CC1CCCCC1)[C@@H](CO)c1c2c2ccc(OC)cc2n1C,0.2,·,·,·,-5.9,1.5
Cn1nnnc1Sc1ncnc2scc(-c3ccccc3Cl)c12,0.6,15.1,37.7,51.5*,16.9,22.1
CCn1c(SCC(=O)N/N=C/c2c[nH]c3ccccc23)nnc1-c1ccc(C(C)(C)C)cc1,0.0,-3.2,22.6,59.7*,13.0,7.1
COc1ccc(-c2nc(NC(=O)c3ccc(OCC(=O)N4CCOCC4)c(OC)c3)sc2C)cc1,0.0,-10.2,26.7,57.8*,6.4,36.7
O=C(Nc1ccccn1)C(=O)Nc1ccccn1,-0.3,-4.6,28.6,51.0*,-61.4,-10.3
CCCN(CCC)c1nc(-c2ccccn2)nc2ccccc12,0.7,-4.5,19.6,25.4,41.5,14.9
O=C(CCl)N=c1sccn1Cc1ccccc1Cl,-0.3,21.8,3.7,-0.8,63.5*,-9.6
C[C@H]1C/C=C\C[C@H](c2ccc3c(c2)OCO3)NC(=O)[C@H](c2ccccc2)CC(=O)N1,-0.1,-7.8,·,·,·,·
